Among the data in ChEMBL document CHEMBL1122117, “Pyridazinones. 1. Synthesis and antisecretory and antiulcer activities of thio amide derivatives” (1982) are inhibition in vivo and ED50 values, retold here.

Holding throughout (format): functional
Test [1] deals with Rattus norvegicus. Briefly: Inhibition of gastric antisecretory activity in the pylorus-ligated rat at a dose of 100 mg/kg administered intraduodenally. To be noted: Stomach, route intraduodenal. The method, boiled down: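 Shay pylorus-ligated rats, fasted, six per group, ligated under ether. A single intraduodenal dose of 100 mg/kg was given in 1% carboxymethylcellulose, against a vehicle control. The stomach was removed 7 h later, juice volume measured, and free acid titrated with 0.1 N NaOH to pH 3.0 as hourly output. Results are given as percent inhibition versus control.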

Test [2] concerns Rattus norvegicus. Briefly: Effective dose required for gastric antisecretory activity in the pylorus-ligated rat after intraduodenal administration. To be noted: Stomach. The method, boiled down: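 Pylorus ligated under ether in fasted rats, six per group. Test agents were given intraduodenally at several dose levels in 1% carboxymethylcellulose, with a vehicle control group. After 7 h the gastric juice volume was measured and titrated with 0.1 N NaOH to pH 3.0 for free acid, as hourly output per rat. ED50 was calculated.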

Test [3] concerns Rattus norvegicus. The experiment in a line: Antiulcer activity in male Donry rat for 50% inhibition of aspirin induced gastric lesions after intraduodenal administration. To be noted: Stomach. The method, boiled down: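 Aspirin ulcer model. Male Donryu rats of 200–220 g were food-deprived 24 h, ten per group, pylorus-ligated, then dosed intraduodenally. Ten min later they received oral aspirin 100 mg/kg in 1% carboxymethylcellulose. At 7 h the summed lengths of glandular lesions gave the ulcer index (mm). ED50 by Litchfield–Wilcoxon.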

Test [4] concerns Rattus norvegicus. Briefly: Antiulcer activity as dose required to inhibit 50% gastric juice secretions in male Wistar rats after intraduodenally administration. To be noted: intraduodenal.
The subject of test [5] is Rattus norvegicus. Briefly: Antiulcer activity in male Wistar rats for 50% inhibition of stress induced gastric lesions after peroral administration. To be noted: Stomach, po. The method, boiled down: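 Stress ulcer model. Male Wistar rats of 200–220 g, ten per group, were dosed orally, then immobilized in a stress cage and immersed in a water bath. The stomach was removed 7 h later and summed lesion lengths gave the ulcer index (mm). ED50 by Litchfield–Wilcoxon.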

Consider `Cc1cc(-c2ccccc2)nn(CCC(=N)S)c1=O`, for which the inhibition in vivo – broadly, the relative decrease from the control value, in per cent – at 100 mg/kg in the test with Rattus norvegicus [1] came to 60.2%. The median effective dose (ED50) (usually the dose at which the effect has come halfway, by size or by number of responders) in the test with Rattus norvegicus [2] is 66.7 mg/kg; with Rattus norvegicus [3], 73.1 mg/kg; with Rattus norvegicus [4], 32 mg/kg; with Rattus norvegicus [5], greater than 50 mg/kg.

As for `Cc1cc(=O)n(CCC(=N)S)nc1-c1ccccc1`, in the test with Rattus norvegicus [1], the inhibition in vivo at 100 mg/kg stood at 32%. For the same compound, in the test with Rattus norvegicus [2], the ED50 was greater than 100 mg/kg.

On to `Cc1ccc(=O)n(CCCCC(=N)S)n1`, for which, in the test with Rattus norvegicus [1], the inhibition in vivo at 100 mg/kg stood at 29.5%. This compound also yielded an ED50 in the test with Rattus norvegicus [2] greater than 100 mg/kg.

Turning to `Cc1ccc(-c2ccc(=O)n(CCC(=N)S)n2)cc1`, the inhibition in vivo at 100 mg/kg in the test with Rattus norvegicus [1] came to 18.2%.

Regarding `CC(Cn1nc(-c2ccccc2)ccc1=O)C(=N)S` (stereo not drawn), the inhibition in vivo at 100 mg/kg with Rattus norvegicus [1] was found to be 86.4%. Further, the 50% effective dose (ED50) in the test on Rattus norvegicus [2] turned out to be 28.1 mg/kg; in the test on Rattus norvegicus [3] it was 35 mg/kg; in the test with Rattus norvegicus [4], 18.2 mg/kg; in the test with Rattus norvegicus [5], 36.1 mg/kg.

With `N=C(S)CCCCCN1N=C(c2ccccc2)CCC1=O`, in the test with Rattus norvegicus [1], the inhibition in vivo at 100 mg/kg came out at 48.5%. The 50% effect level in the test on Rattus norvegicus [2] (ED50) was put at a dose of 100 mg/kg.

With `NC(=O)CCn1nc(-c2ccccc2)ccc1=O`, in the test on Rattus norvegicus [1], the inhibition in vivo at 100 mg/kg is -2.8%.

Turning to `CC/N=C(\S)CCn1nc(-c2ccccc2)ccc1=O`, in the test on Rattus norvegicus [1], the inhibition in vivo at 100 mg/kg was 50.3%. The same compound registered an ED50 in the test with Rattus norvegicus [2] of 100 mg/kg.

Take `N=C(S)CCCCCCN1N=C(c2ccccc2)CCC1=O`: the inhibition in vivo at 100 mg/kg in the test on Rattus norvegicus [1] was found to be 68.3%. The median effective dose (ED50) was found to be 58.8 mg/kg with Rattus norvegicus [2], 72.3 mg/kg in the test on Rattus norvegicus [3], 24.8 mg/kg with Rattus norvegicus [4] and 23 mg/kg with Rattus norvegicus [5].

As for `Cc1ccc(=O)n(C(C)CC(=N)S)n1` (stereo not drawn), in the test on Rattus norvegicus [1], the inhibition in vivo at 100 mg/kg worked out at 32.5%. In the test on Rattus norvegicus [2], this compound had a median effective dose (ED50) greater than 100 mg/kg.

For the compound `CC(CN1N=C(c2ccccc2)CCC1=O)C(=N)S` (stereo not drawn), in the test with Rattus norvegicus [1], the inhibition in vivo at 100 mg/kg came to 28.2%.

Turning to `N=C(S)CCN1N=C(c2ccccc2)CCC1=O`, the inhibition in vivo at 100 mg/kg in the test with Rattus norvegicus [1] was 38.2%. The compound also yielded a 50% effective dose (ED50) in the test on Rattus norvegicus [2] greater than 100 mg/kg.

As to `N=C(S)CCN1N=C(c2cccs2)CCC1=O`, the inhibition in vivo at 100 mg/kg with Rattus norvegicus [1] was determined as 58.5%. The compound also had a 50% effective dose (ED50) in the test with Rattus norvegicus [2] of 77.3 mg/kg.

On to `CC1=NN(CC(C)C(=N)S)C(=O)CC1` (stereo not drawn), for which, in the test on Rattus norvegicus [1], the inhibition in vivo at 100 mg/kg amounted to 15.6%.

For `N=C(S)CCn1nc(-c2ccccc2)ccc1=S`, the inhibition in vivo at 100 mg/kg with Rattus norvegicus [1] was 62.3%. Besides, the median effective dose (ED50) in the test with Rattus norvegicus [2] stood at 73.4 mg/kg.

For the compound `N=C(S)CCCCN1N=C(c2ccccc2)CCC1=O`, the inhibition in vivo at 100 mg/kg with Rattus norvegicus [1] worked out at 50.2%. Moreover, the median effective dose (ED50) with Rattus norvegicus [2] came out at 100 mg/kg.

Turning to `N=C(S)CCn1nc(-c2ccccc2)c2ccccc2c1=O`, the inhibition in vivo at 100 mg/kg in the test with Rattus norvegicus [1] amounted to 73.3%. The 50% effective dose (ED50) in the test with Rattus norvegicus [2] amounted to 66.5 mg/kg.

As for `N=C(S)CCn1ncccc1=O`, in the test with Rattus norvegicus [1], the inhibition in vivo at 100 mg/kg is 28.8%. Moreover, the ED50 in the test with Rattus norvegicus [2] was greater than 100 mg/kg.

Regarding `CC(CC(=N)S)n1ncccc1=O` (stereo not drawn), the inhibition in vivo at 100 mg/kg with Rattus norvegicus [1] was determined as 38.8%. Also, in the test with Rattus norvegicus [2], the 50% effective dose (ED50) is greater than 100 mg/kg.

As to `N=C(S)CCCCCn1nc(-c2ccccc2)ccc1=O`, the inhibition in vivo at 100 mg/kg in the test on Rattus norvegicus [1] worked out at 91.4%. The ED50 amounted to 23.3 mg/kg in the test on Rattus norvegicus [2], 18.2 mg/kg in the test with Rattus norvegicus [3], 9.2 mg/kg in the test with Rattus norvegicus [4] and 10.2 mg/kg in the test with Rattus norvegicus [5].

In the case of `N=C(S)CCn1nc2c(cc1=O)CCc1ccccc1-2`, the inhibition in vivo at 100 mg/kg in the test with Rattus norvegicus [1] amounted to 1.6%.

`N=C(S)CCn1nc(-c2ccccc2)ccc1=O`: the inhibition in vivo at 100 mg/kg in the test with Rattus norvegicus [1] came out at 53.7%. The 50% effective dose (ED50) with Rattus norvegicus [2] was determined as 87.3 mg/kg; with Rattus norvegicus [3], 53.5 mg/kg; with Rattus norvegicus [4], 23.2 mg/kg; with Rattus norvegicus [5] it was 34.5 mg/kg.

As for `O=C(O)CCn1nc(-c2ccccc2)ccc1=O`, the inhibition in vivo at 100 mg/kg in the test on Rattus norvegicus [1] was determined as 26.1%.

Regarding `Cc1ccc(=O)n(CCC#N)n1`, in the test on Rattus norvegicus [1], the inhibition in vivo at 100 mg/kg is -0.2%.

Take `COc1ccc2cc(-c3ccc(=O)n(CCC(=N)S)n3)ccc2c1`: in the test with Rattus norvegicus [1], the inhibition in vivo at 100 mg/kg turned out to be 48.9%. The 50% effect level with Rattus norvegicus [2] (ED50) was put at a dose of 100 mg/kg.

In the case of `CN(C)C(=S)CCCCCn1nc(-c2ccccc2)ccc1=O`, the inhibition in vivo at 100 mg/kg in the test with Rattus norvegicus [1] came to 58.2%. Further, the median effective dose (ED50) in the test on Rattus norvegicus [2] is 100 mg/kg.

Turning to `N=C(S)CCn1[nH]c(=O)ccc1=O`, the inhibition in vivo at 100 mg/kg in the test on Rattus norvegicus [1] was -13.4%.

With `C/N=C(\S)C(C)Cn1ncccc1=O` (stereo not drawn), the inhibition in vivo at 100 mg/kg with Rattus norvegicus [1] turned out to be 50.2%. For the same compound, the ED50 was 100 mg/kg in the test on Rattus norvegicus [2], 68.5 mg/kg in the test on Rattus norvegicus [3], 40 mg/kg in the test with Rattus norvegicus [4] and greater than 50 mg/kg with Rattus norvegicus [5].

`CC1=NN(C(C)CC(=N)S)C(=O)CC1` (stereo not drawn): the inhibition in vivo at 100 mg/kg in the test with Rattus norvegicus [1] was 17.4%.

`N=C(S)CCn1ncccc1=S`: the inhibition in vivo at 100 mg/kg with Rattus norvegicus [1] amounted to 50%. The compound further registered a median effective dose (ED50) with Rattus norvegicus [2] of 100 mg/kg.

`N=C(S)CCCN1N=C(c2ccccc2)CCC1=O`: the inhibition in vivo at 100 mg/kg in the test on Rattus norvegicus [1] came to 50.3%. This compound gave an ED50 with Rattus norvegicus [2] of 100 mg/kg.

With `Cc1ccc(=O)n(CC(=N)S)n1`, in the test on Rattus norvegicus [1], the inhibition in vivo at 100 mg/kg is 31.5%. In the test on Rattus norvegicus [2], this compound yielded an ED50 greater than 100 mg/kg.

Turning to `N=C(S)CCCn1nc(-c2ccccc2)ccc1=O`, the inhibition in vivo at 100 mg/kg in the test on Rattus norvegicus [1] was 75.6%. Also, the ED50 with Rattus norvegicus [2] was 31.9 mg/kg; with Rattus norvegicus [3] it was 38 mg/kg; with Rattus norvegicus [4], 15.5 mg/kg; in the test with Rattus norvegicus [5] it was 10.5 mg/kg.
